Assay outcomes as filed in PubChem BioAssay.
Shown are actives, neighbours in structure and some others; about 1.5% of the full set was active somewhere.
Runt-CBFb FRET = Runt domain-CBFb interaction inhibition | Q01196+Q13951 | Cerulean-Runt/Venus-CBFb FRET ratio 530/480, 1 h | actives 0.46% (n = 220,000) | AID 1496 | inhibition, % at 20 µM;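 active means inhibition over about 50% at 20 µM in the single-dose screen, limit read from the data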
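test system = Cerulean-tagged RUNX1 Runt domain (FRET donor) fusion protein | reagent = Venus-CBFb binding partner, 100 nM | incubation = protein complex preformed 1 h, compound exposure 1 h, room temperature, dark | detection = FRET fluorescence | read-out basis = loss of energy transfer signal | controls = 5 µM unlabeled CBFb as full-inhibition high control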
RanGTP-Impb inh = disruptors of Ran-importin-beta complex formation – biochemical, FRET, CFP-Ran, YFP-importin-beta, homogeneous, primary screen. actives 1.1% (n = 300,000). AID 2216. inhibition, % (no concentration beside the values). cell-free CFP-Ran/YFP-importin-beta FRET ratio;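 active means more than half of the replicate wells show a fall in the fluorescence ratio signal beyond about 16%, limit read from the data, passing the limit was not always enough; inconclusive means exactly half of the replicate wells pass the set limit; inactive means fewer than half of replicates pass the limit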
Hck-Nef inh = human Hck-Nef kinase inhibition | actives 0.68% (n = 220,000) | AID 463187 | P08631 | Recombinant Hck-YEEI plus Nef, Z-Lyte FRET kinase assay | inhibition, % at 20 µM;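 active means Hck-Nef kinase inhibition above about 50%, limit read from the data; inactive means inhibition below that limit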
Target sequence (P08631 whole entry, looked up): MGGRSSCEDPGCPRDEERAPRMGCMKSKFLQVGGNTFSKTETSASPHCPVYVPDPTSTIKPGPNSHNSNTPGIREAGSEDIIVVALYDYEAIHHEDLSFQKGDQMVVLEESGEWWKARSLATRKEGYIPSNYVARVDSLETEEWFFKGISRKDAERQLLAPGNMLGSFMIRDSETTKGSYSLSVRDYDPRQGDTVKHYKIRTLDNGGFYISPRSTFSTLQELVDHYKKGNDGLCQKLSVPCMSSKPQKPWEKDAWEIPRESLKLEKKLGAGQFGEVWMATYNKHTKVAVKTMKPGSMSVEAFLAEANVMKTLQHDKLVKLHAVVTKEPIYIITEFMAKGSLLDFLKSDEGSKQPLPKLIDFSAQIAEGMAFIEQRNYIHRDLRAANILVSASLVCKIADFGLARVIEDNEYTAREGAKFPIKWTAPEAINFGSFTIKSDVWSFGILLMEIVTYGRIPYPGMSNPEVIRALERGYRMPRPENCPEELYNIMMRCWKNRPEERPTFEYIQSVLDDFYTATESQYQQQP
Runt-SMMHC FRET = inhibitors of human RUNX1 Runt domain binding to CBFb-SMMHC | Cerulean-Runt/Venus-CBFb-SMMHC FRET ratio 530/480, 1 h | Q01196+Q13951 | inhibition, % at 20 µM | AID 1434 | actives 0.74% (n = 220,000);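 active means mean inhibition across duplicate retests at 20 µM reaching about 50%, limit read from the data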;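 further: inhibitors lower the FRET ratio by blocking Runt binding to CBFb-SMMHC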
CaV13 ICDI inh = Disruptors of the CACNA1D IQ motif to Ca2+-dependent inactivation inhibitor domain association, primary screening, Förster resonance energy transfer in intact living … | HEK cells, CFP/YFP FRET ICDI-IQ, plate reader, 10 min; percent FRET-ratio fall versus neutral wells | inhibition, % at 12.3 µM | actives 0.098% (n = 340,000) | AID 743397;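 active means mean replicate inhibition of at least 30% and at least 1% of replicates passing that level; inconclusive means only one of the two criteria is met; inactive means neither criterion is met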
Hck-Nef confirm = confirmation of Hck-Nef kinase inhibitors. actives 28% (n = 1,300). Recombinant Hck-YEEI:Nef, Z-Lyte FRET kinase assay. calls only at 10 µM. AID 463188. shares compounds with Hck-Nef inh;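 active means average inhibition of at least 50%, with Z-scores no higher than 3 in both the phospho-tyrosine peptide and fluorescence counterscreens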
Each line names hits and unclear results; the compound was inactive in the other large screens (follow-up assays come after a bar, where shown).

CCCN1C2CCCC1CC(NC(=S)Nc1ccc(OC)cc1)C2 (centres undefined)	Runt-SMMHC FRET 71
Cc1ccc(C(=O)OCC(=O)NCc2cccc(Cl)c2)cc1S(=O)(=O)N1CCCCC1	none (no result: Runt-CBFb FRET, RanGTP-Impb inh, Hck-Nef inh, Runt-SMMHC FRET)
Cc1ccc(NC(=S)N(Cc2ccc(Br)cc2)Cc2ccc(C(=O)O)cc2)cc1C	none
CC1=C(C#N)C(=O)NC(=O)/C1=C\c1ccc(-c2cc(C)c(C)cc2[N+](=O)[O-])o1	Hck-Nef inh 90.8 | Hck-Nef confirm active
Clc1ccc(/C=N/Nc2ncnc3nc[nH]c23)cc1	Hck-Nef inh 84.1 | Hck-Nef confirm active
S=c1[nH]nc(-c2cc(-c3ccccc3)n[nH]2)n1/N=C/c1c(Cl)cccc1Cl	Hck-Nef inh 72 | Hck-Nef confirm active
N#Cc1ccc(C(CC(=O)O)N2Cc3ccccc3C2=O)cc1 (centres undefined)	none (no result: Runt-CBFb FRET, Hck-Nef inh, Runt-SMMHC FRET)
O=C(CNC(=O)c1ccc(Cl)cc1Cl)OCN1C(=O)c2ccccc2C1=O	RanGTP-Impb inh inconclusive (no result: Runt-CBFb FRET, Hck-Nef inh, Runt-SMMHC FRET)
COc1ccc(-c2csc(NC(=O)c3ccccc3NS(=O)(=O)c3ccc(F)c(F)c3)n2)cc1	Hck-Nef inh 80 | Hck-Nef confirm active
Nc1c(Cl)ncnc1N/N=C/c1ccc2ccccc2n1	none (no result: RanGTP-Impb inh)
CC(C)CNC(=O)/C=C/C=C/CCCC/C=C/c1ccc2c(c1)OCO2	none (no result: Runt-CBFb FRET, RanGTP-Impb inh, Hck-Nef inh, Runt-SMMHC FRET)
Cc1cc(/C=N/NC(=O)Cn2c3ccccc3c(=O)c3ccccc32)c(C)n1-c1ccccc1	RanGTP-Impb inh 94 (no result: Runt-CBFb FRET)
Clc1ccc(C2=NN(c3ccccc3)C(c3ccco3)C2)cc1 (centres undefined)	Hck-Nef inh 60.2 | Hck-Nef confirm inactive
CCOC(=O)c1sc(N2N=C(C)C(N=Nc3cccc(C)c3)C2=O)nc1C (centres undefined)	Hck-Nef inh 99.9 | Hck-Nef confirm active
Cc1ccc(S(=O)(=O)Nc2ccccc2C(=O)Nc2nc(-c3ccc(F)cc3)cs2)cc1	none
CCOC(=O)C1CCN(C(=S)Nc2cccc(C)c2C)CC1	RanGTP-Impb inh inconclusive
Cc1cc(C)c2cc(C#N)c(NCCCN)nc2c1	none (no result: Runt-CBFb FRET, RanGTP-Impb inh, Hck-Nef inh, Runt-SMMHC FRET)
Cc1nc(SCC(=O)Nc2ccc3c(c2)OCCO3)c2oc3ccccc3c2n1	Hck-Nef inh 81 | Hck-Nef confirm inactive
COC(=O)c1c(-c2ccccc2Cl)noc1/C=C/N(C)C	Hck-Nef inh 59 | Hck-Nef confirm active
S=c1[nH]nc(-c2n[nH]c3c2CCC3)n1/N=C/C=C/c1ccco1	Hck-Nef inh 75 | Hck-Nef confirm inactive
O=C1CN(C(=O)COC(=O)/C=C/c2ccco2)c2ccccc2N1	RanGTP-Impb inh inconclusive, Hck-Nef inh 53.1 | Hck-Nef confirm inactive
CN1CCCc2cc3c(C(F)(F)F)cc(=O)oc3nc21	RanGTP-Impb inh 132
Cc1ccc(N(C(=O)c2csnn2)C(C(=O)NC2CCCC2)c2ccccn2)c(C)c1 (centres undefined)	RanGTP-Impb inh inconclusive (no result: Runt-CBFb FRET, Hck-Nef inh, Runt-SMMHC FRET)
CCCC1(C(=O)O)NC(c2ccccc2O)C2C(=O)N(Cc3ccccc3)C(=O)C21 (centres undefined)	RanGTP-Impb inh inconclusive
O=C(NCc1cc(Cl)cc(Cl)c1)c1ccc2nc(COCCO)[nH]c2c1	none (no result: Runt-CBFb FRET, RanGTP-Impb inh, Hck-Nef inh, Runt-SMMHC FRET)
COc1ccc(C2=CC3=C(Br)C(=O)C(C)(O)C(=O)C3=CO2)cc1 (centres undefined)	Hck-Nef inh 95.2 (no result: CaV13 ICDI inh) | Hck-Nef confirm active
CCOc1ccc(OCCC(=O)Nc2ccccc2C(=O)NC2CC2)cc1	none (no result: Runt-CBFb FRET, RanGTP-Impb inh, Hck-Nef inh, Runt-SMMHC FRET)
Cc1ccc(/C=C/S(=O)(=O)Nc2ccc(C)cc2)cc1	none
CCN(CC)c1ccc(NC(=O)Cn2c(C(C)NC(=O)c3ccc(C)cc3)nc3ccccc32)cc1 (centres undefined)	Hck-Nef inh 82.5 | Hck-Nef confirm active
COc1ccc(NS(=O)(=O)c2cccc(C(=O)NN=C(C)c3ccco3)c2)cc1	none (no result: Runt-CBFb FRET, RanGTP-Impb inh, Hck-Nef inh, Runt-SMMHC FRET)
O=C(COc1ccccc1[N+](=O)[O-])Nc1ccc(NC(=O)c2cc3ccccc3o2)cc1	none
O=c1cc(-c2ccc(O)c(-c3c(O)cc(O)c4c(=O)cc(-c5ccc(O)cc5)oc34)c2)oc2cc(O)cc(O)c12	Hck-Nef inh 52.7 | Hck-Nef confirm active
Fc1ccc(N/N=C/c2ccncc2)c(F)c1	none
Cc1ccc(/C=N/Nc2ncnc3nc[nH]c23)cc1	Hck-Nef inh 93.3 | Hck-Nef confirm active
COc1cccc(C(=O)/C=C2\Sc3ccccc3N2C)c1	Hck-Nef inh 106.2, Runt-SMMHC FRET 55.3 | Hck-Nef confirm inactive
N#Cc1ccc(Cl)cc1NC(=O)CSc1nc2nc(-c3cccs3)cc(C(F)(F)F)c2c(=O)[nH]1	Hck-Nef inh 67 (no result: CaV13 ICDI inh) | Hck-Nef confirm inactive
CC(=O)NC(CC(=O)Oc1ccc(C)cc1Br)c1ccccc1 (centres undefined)	none (no result: Runt-CBFb FRET, Hck-Nef inh, Runt-SMMHC FRET, CaV13 ICDI inh)
Cn1c(SCC(=O)NC2CCS(=O)(=O)C2)nnc1-c1ccco1 (centres undefined)	none (no result: Runt-CBFb FRET, RanGTP-Impb inh, Hck-Nef inh, Runt-SMMHC FRET)
COCCCn1c(C(=O)N2CCOCC2)cc2c(=O)n3cccc(C)c3nc21	none (no result: Runt-CBFb FRET, Hck-Nef inh, Runt-SMMHC FRET)
CC(C)(C)OC(=O)N[C@@H]1C=CC(=O)C1	none (no result: Runt-CBFb FRET, RanGTP-Impb inh, Hck-Nef inh, Runt-SMMHC FRET)
CCOC(=O)CON1C(=O)C(=O)N(OCC(=O)OCC)C2CCCCC21 (centres undefined)	none
CC1(C)Cc2c(sc3[nH]c(=S)n(Cc4ccco4)c(=O)c23)CO1	none
CCc1noc(C)c1C(=O)Nc1ccc(S(=O)(=O)N2CCC(C)CC2)cc1	none (no result: Runt-CBFb FRET, Hck-Nef inh, Runt-SMMHC FRET)
O=C(CSc1ncnc2c1oc1ccccc12)Nc1nccs1	Hck-Nef inh 79.0 | Hck-Nef confirm inactive
CCCc1cc(-n2ccnc2C)n2c(nc3ccccc32)c1C#N	none (no result: Runt-CBFb FRET, Hck-Nef inh, Runt-SMMHC FRET)
O=C(Nc1ccccc1)Nc1snnc1C(=O)Nc1cccc(O)c1	Hck-Nef inh 60.3 | Hck-Nef confirm active
CCC(=O)Oc1ccc2c(C)cc(=O)oc2c1C(=O)CC	Hck-Nef inh 154
CCS(=O)(=O)N1Cc2ccccc2CC1C(=O)Nc1cccc(S(=O)(=O)N(C)C)c1 (centres undefined)	none (no result: Runt-CBFb FRET, Hck-Nef inh, Runt-SMMHC FRET)
O=c1c(-c2ccc(O)cc2)coc2cc(O)cc(O)c12	Hck-Nef inh 51.6 (no result: CaV13 ICDI inh) | Hck-Nef confirm inactive
Nc1c2c(=O)oc(-c3ccccc3)cc2nn1-c1ccccc1	Hck-Nef inh 67 | Hck-Nef confirm inactive
C=CCn1cc(/C=C2/NC(=O)NC2=O)c2ccccc21	Hck-Nef inh 61.2 | Hck-Nef confirm inactive
O=C(CN1C(=O)NC2(CCOc3ccccc32)C1=O)NCC(F)(F)F (centres undefined)	none (no result: Runt-CBFb FRET, Hck-Nef inh, Runt-SMMHC FRET)
COc1cc(/C=C/C(=O)OCC(=O)Nc2ccc(C)cc2[N+](=O)[O-])ccc1O	Hck-Nef inh 59.9 | Hck-Nef confirm inactive
